ChEMBL document CHEMBL1126195, “A new, general synthetic route to multidentate N,S ligands for use in technetium-99m radiopharmaceuticals. Preparation of diamido disulfur, diamino dithiol, and tripodal N3S3 prototypes. Comparative biodistributions of [99mTcvO-DADS]- analogues which contain 5,5,5- and 5,7,5-membered chelate ring …” (J Med Chem, 1992)

Columns and labels:
Rattus norvegicus [1] = organism: Rattus norvegicus; assay: Biodistribution was reported in rat blood after 15 min.; type: ADME, organism-based; conditions: in vivo, 0.25 h
Procedure, shortened: (§1)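 Female Sprague-Dawley rats (~200 g average, n = 3 per time point) were anesthetized with Metofane. They received 0.2 mL of 99mTc complex (50 µCi) by jugular vein injection. Rats were killed by cervical dislocation at early times or CO2 at later times. Blood (1 mL), brain, heart, a liver sample and one kidney were weighed and gamma-counted (100-150 keV) against standards. Values are average % injected dose/organ.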

Rattus norvegicus [2] = organism: Rattus norvegicus; assay: Biodistribution was reported in rat liver after 60 min.; type: ADME, organism-based; conditions: in vivo, 1 h; procedure, shortened: as §1
Rattus norvegicus [3] = organism: Rattus norvegicus; assay: Biodistribution was reported in rat brain after 5 min.; type: ADME, organism-based; conditions: in vivo; procedure, shortened: as §1
Rattus norvegicus [4] = organism: Rattus norvegicus; assay: Biodistribution was reported in rat liver after 30 min.; type: ADME, organism-based; conditions: in vivo, 0.5 h; procedure, shortened: as §1
Rattus norvegicus [5] = organism: Rattus norvegicus; assay: Biodistribution was reported in rat blood after 30 min.; type: ADME, organism-based; conditions: in vivo, 0.5 h; procedure, shortened: as §1
Rattus norvegicus [6] = organism: Rattus norvegicus; assay: Biodistribution was reported in rat blood after 60 min.; type: ADME, organism-based; conditions: in vivo, 1 h; procedure, shortened: as §1
Rattus norvegicus [7] = organism: Rattus norvegicus; assay: Biodistribution was reported in rat brain after 1 min.; type: ADME, organism-based; conditions: in vivo; procedure, shortened: as §1
Rattus norvegicus [8] = organism: Rattus norvegicus; assay: Biodistribution was reported in rat heart after 60 min.; type: ADME, organism-based; conditions: in vivo, 1 h; procedure, shortened: as §1
Rattus norvegicus [9] = organism: Rattus norvegicus; assay: Biodistribution was reported in rat kidney after 30 min.; type: ADME, organism-based; conditions: in vivo, 0.5 h; procedure, shortened: as §1
Rattus norvegicus [10] = organism: Rattus norvegicus; assay: Biodistribution was reported in rat heart after 5 min.; type: ADME, organism-based; conditions: in vivo; procedure, shortened: as §1
Rattus norvegicus [11] = organism: Rattus norvegicus; assay: Biodistribution was reported in rat brain after 60 min.; type: ADME, organism-based; conditions: in vivo, 1 h; procedure, shortened: as §1
Rattus norvegicus [12] = organism: Rattus norvegicus; assay: Biodistribution was reported in rat heart after 1 min.; type: ADME, organism-based; conditions: in vivo; procedure, shortened: as §1
Rattus norvegicus [13] = organism: Rattus norvegicus; assay: Biodistribution was reported in rat liver after 5 min.; conditions: in vivo
Rattus norvegicus [14] = organism: Rattus norvegicus; assay: Biodistribution was reported in rat blood after 5 min.; type: ADME, organism-based; conditions: in vivo; procedure, shortened: as §1
Rattus norvegicus [15] = organism: Rattus norvegicus; assay: Biodistribution was reported in rat heart after 15 min.; type: ADME, organism-based; conditions: in vivo, 0.25 h; procedure, shortened: as §1
Rattus norvegicus [16] = organism: Rattus norvegicus; assay: Biodistribution was reported in rat kidney after 1 min.; type: ADME, organism-based; conditions: in vivo; procedure, shortened: as §1
Rattus norvegicus [17] = organism: Rattus norvegicus; assay: Biodistribution was reported in rat brain after 15 min.; type: ADME, organism-based; conditions: in vivo, 0.25 h; procedure, shortened: as §1
Rattus norvegicus [18] = organism: Rattus norvegicus; assay: Biodistribution was reported in rat heart after 30 min.; type: ADME, organism-based; conditions: in vivo, 0.5 h; procedure, shortened: as §1
Rattus norvegicus [19] = organism: Rattus norvegicus; assay: Biodistribution was reported in rat blood after 1 min.; type: ADME, organism-based; conditions: in vivo; procedure, shortened: as §1
Rattus norvegicus [20] = organism: Rattus norvegicus; assay: Biodistribution was reported in rat brain after 30 min.; type: ADME, organism-based; conditions: in vivo, 0.5 h; procedure, shortened: as §1
Rattus norvegicus [21] = organism: Rattus norvegicus; assay: Biodistribution was reported in rat liver after 1 min.; type: ADME, organism-based; conditions: in vivo; procedure, shortened: as §1
Rattus norvegicus [22] = organism: Rattus norvegicus; assay: Biodistribution was reported in rat liver after 15 min.; type: ADME, organism-based; conditions: in vivo, 0.25 h; procedure, shortened: as §1
Rattus norvegicus [23] = organism: Rattus norvegicus; assay: Biodistribution was reported in rat kidney after 15 min.; type: ADME, organism-based; conditions: in vivo, 0.25 h; procedure, shortened: as §1
Rattus norvegicus [24] = organism: Rattus norvegicus; assay: Biodistribution was reported in rat kidney after 5 min.; type: ADME, organism-based; conditions: in vivo; procedure, shortened: as §1
Rattus norvegicus [25] = organism: Rattus norvegicus; assay: Biodistribution was reported in rat kidney after 60 min.; type: ADME, organism-based; conditions: in vivo, 1 h; procedure, shortened: as §1

Dose/organ (Rattus norvegicus [1]) [%]	Dose/organ (Rattus norvegicus [2]) [%]	Dose/organ (Rattus norvegicus [3]) [%]	Dose/organ (Rattus norvegicus [4]) [%]	Dose/organ (Rattus norvegicus [5]) [%]	Dose/organ (Rattus norvegicus [6]) [%]	Dose/organ (Rattus norvegicus [7]) [%]	Dose/organ (Rattus norvegicus [8]) [%]	Dose/organ (Rattus norvegicus [9]) [%]	Dose/organ (Rattus norvegicus [10]) [%]	Dose/organ (Rattus norvegicus [11]) [%]	Dose/organ (Rattus norvegicus [12]) [%]	Dose/organ (Rattus norvegicus [13]) [%]	Dose/organ (Rattus norvegicus [14]) [%]	Dose/organ (Rattus norvegicus [15]) [%]	Dose/organ (Rattus norvegicus [16]) [%]	Dose/organ (Rattus norvegicus [17]) [%]	Dose/organ (Rattus norvegicus [18]) [%]	Dose/organ (Rattus norvegicus [19]) [%]	Dose/organ (Rattus norvegicus [20]) [%]	Structure (SMILES)	also measured
3.64	47.68	0.01	61.12	2.52	2.1	0.05	0.03	1	0.1	0	0.17	61.6	5.18	0.1	2.2	0.01	0.04	24.64	0.01	O=C(CSC(=O)c1ccccc1)NCC(c1ccccc1)C(CNC(=O)CSC(=O)c1ccccc1)c1ccccc1 (stereo not given)	Dose/organ (Rattus norvegicus [21]): 66.32%; Dose/organ (Rattus norvegicus [22]): 71.36%; Dose/organ (Rattus norvegicus [23]): 1.2%; Dose/organ (Rattus norvegicus [24]): 1.6%; Dose/organ (Rattus norvegicus [25]): 0.92%
4.62	0.56	0.03	0.88	0.98	0.56	0.06	0.01	1.92	0.18	0	0.38	6.96	9.52	0.08	16.5	0.01	0.02	31.08	0	O=C(CSC(=O)c1ccccc1)NCCCCNC(=O)CSC(=O)c1ccccc1	Dose/organ (Rattus norvegicus [21]): 17.44%; Dose/organ (Rattus norvegicus [22]): 3.84%; Dose/organ (Rattus norvegicus [23]): 5.04%; Dose/organ (Rattus norvegicus [24]): 5.4%; Dose/organ (Rattus norvegicus [25]): 1.14%
